In ChEMBL document CHEMBL3392997, “Interconversion of Functional Activity by Minor Structural Alterations in Nonpeptide AT2 Receptor Ligands” (ACS Med Chem Lett, 2015):
Active and inactive are the calls of the source. The calls are words filed in the database; no cut-off is given here.

How the values were obtained:
[1] = biological target: T1, Type-2 angiotensin II receptor (Homo sapiens) (UniProt P50052); assay: Agonist activity at AT2 receptor (unknown origin) expressed in NG108-15 cells assessed as induction of neurite outgrowth at 10 nM after 3 days by phase contrast microscopy; format: cell-based
T1 sequence (whole entry): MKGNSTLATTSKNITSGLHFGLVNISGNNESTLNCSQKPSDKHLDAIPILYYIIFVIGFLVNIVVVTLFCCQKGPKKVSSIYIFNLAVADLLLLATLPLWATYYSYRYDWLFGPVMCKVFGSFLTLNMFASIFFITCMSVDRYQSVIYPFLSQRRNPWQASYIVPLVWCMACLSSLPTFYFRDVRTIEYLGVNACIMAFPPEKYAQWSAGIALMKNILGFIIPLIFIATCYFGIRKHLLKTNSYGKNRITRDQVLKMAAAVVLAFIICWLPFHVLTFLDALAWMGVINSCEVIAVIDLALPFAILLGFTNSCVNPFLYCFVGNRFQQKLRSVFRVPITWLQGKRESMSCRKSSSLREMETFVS
Outline: (§1)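 Undifferentiated NG108-15 cells were plated at 3.6×10^4 cells per 35 mm dish and cultured 3 days with agent alone, or with 10 μM PD 123,319 or 100 nM Ang II. Phase-contrast micrographs were taken. A cell with at least one neurite longer than its cell body scored positive, expressed as percent of total cells counted (at least 400). Two-way ANOVA.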

[2] = biological target: T1, Type-2 angiotensin II receptor (Homo sapiens); assay: Agonist activity at AT2 receptor (unknown origin) expressed in NG108-15 cells assessed as induction of neurite outgrowth at 10 nM after 3 days in presence of 10 uM AT2 receptor antagonist PD 123,319 by phase contrast microscopy; format: cell-based; outline: as §1
[3] = biological target: T1, Type-2 angiotensin II receptor (Homo sapiens); assay: Agonist activity at AT2 receptor (unknown origin) expressed in NG108-15 cells assessed as induction of neurite outgrowth at 100 nM after 3 days by phase contrast microscopy; format: cell-based; outline: as §1
[4] = biological target: T1, Type-2 angiotensin II receptor (Homo sapiens); assay: Antagonist activity against AT2 receptor (unknown origin) expressed in NG108-15 cells assessed as reduction in angiotension-2-induced neurite outgrowth at 10 nM after 3 days by phase contrast microscopy; format: cell-based; outline: as §1
[5] = biological target: T1, Type-2 angiotensin II receptor (Homo sapiens); details: NG108-15, 10 uM
[6] = biological target: T2, Type-1 angiotensin II receptor A (Rattus norvegicus, UniProt P25095); assay: Displacement of [125I]-Ang II from AT1 receptor in rat liver membranes after 2 hrs by gamma-counting method; format: cell membranes, Membrane
T2 sequence (P25095 whole entry): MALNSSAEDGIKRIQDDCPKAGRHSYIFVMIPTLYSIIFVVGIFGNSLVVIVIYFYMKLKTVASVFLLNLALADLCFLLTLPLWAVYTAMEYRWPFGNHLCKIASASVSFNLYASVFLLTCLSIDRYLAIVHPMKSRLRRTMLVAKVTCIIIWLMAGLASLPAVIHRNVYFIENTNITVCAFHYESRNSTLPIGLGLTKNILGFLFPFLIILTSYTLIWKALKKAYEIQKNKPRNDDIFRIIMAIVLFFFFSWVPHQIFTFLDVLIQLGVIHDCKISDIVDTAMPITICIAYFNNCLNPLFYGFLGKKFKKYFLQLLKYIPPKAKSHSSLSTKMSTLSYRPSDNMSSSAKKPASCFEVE

[7] = biological target: T3, Type-1 angiotensin II receptor (Homo sapiens, UniProt P30556); assay: Displacement of [125I]-[Sar1,Leu8]angiotensin II from human AT1 receptor expressed in african green monkey COS7 cells; format: cell-based, COS-7
T3 sequence (P30556 whole entry): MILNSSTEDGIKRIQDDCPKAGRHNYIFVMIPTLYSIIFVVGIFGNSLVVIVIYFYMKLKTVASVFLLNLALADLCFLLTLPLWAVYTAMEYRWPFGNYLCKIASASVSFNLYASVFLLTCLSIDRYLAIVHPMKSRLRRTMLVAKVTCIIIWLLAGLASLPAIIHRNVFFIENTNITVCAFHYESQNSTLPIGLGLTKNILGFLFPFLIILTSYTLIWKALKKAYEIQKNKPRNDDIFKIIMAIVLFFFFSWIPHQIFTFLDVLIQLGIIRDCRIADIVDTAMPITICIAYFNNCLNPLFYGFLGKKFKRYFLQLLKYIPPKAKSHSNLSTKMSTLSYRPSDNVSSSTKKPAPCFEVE

[8] = Binding affinity to AT2 receptor (unknown origin)

Row | Activity [1] | Activity [2] | SMILES | other results
1 | Active | inactive | CCCCOC(=O)NS(=O)(=O)c1cc(CC(C)C)ccc1-c1ccc(Cn2ccnc2)cc1 | –
2 | inactive | – | CCCCOC(=O)NS(=O)(=O)c1ccc(CC(C)C)cc1-c1cccc(Cn2ccnc2)c1 | Activity [3]: inactive; inhibition [4]: Active
3 | Active | inactive | CCCCOC(=O)NS(=O)(=O)c1ccc(CC(C)C)cc1-c1ccc(Cn2ccnc2)cc1 | –
4 | – | – | Cc1cc(Cn2cnc3c2C[C@@H](C(=O)O)N(C(=O)C(c2ccccc2)c2ccccc2)C3)ccc1N(C)C | inhibition [5]: Active
5 | Active | inactive | CCCCOC(=O)NS(=O)(=O)c1cc(CC(C)C)ccc1-c1cccc(Cn2ccnc2)c1 | –
6 | – | – | CCCCOC(=O)NS(=O)(=O)c1sc(CC(C)C)cc1-c1ccc(Cn2ccnc2)cc1 [BULOXIBUTID] | Ki [6]: > 10000 nM
7 | – | – | CCCCOC(=O)NS(=O)(=O)c1ccc(CC(C)C)cc1-c1ccc(Cn2c(CC)nc3c(C)cc(C)nc32)cc1 | IC50 [7]: 2.1 nM; IC50 [8]: 0.7 nM
8 | – | – | CCCCOC(=O)NS(=O)(=O)c1ccc(CCC)cc1-c1ccc(Cn2c(CC)nc3c(C)cc(C)nc32)cc1 | IC50 [8]: 4.2 nM
